Consider 95 compounds from ChEMBL document CHEMBL4513216, “Probing the Open Global Health Chemical Diversity Library for Multistage-Active Starting Points for Next-Generation Antimalarials” (ACS Infect Dis, 2020).

The series in a line: Toxicity liver stage against HepG2, at 10uM. The class given is cell-based. The arrangement: test concentration 10 uM, cell line HepG2-A16-CD81EGFP. Conditions: human, HepG2-A16-CD81EGFP cells; read-out: INHIBITION
A digest of the protocol:
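Uninfected HepG2-A16-CD81EGFP cells, 3 × 10^3 per well, 1536-well, plated on prespotted compound at 10 μM final, parasite-free screening media added to match infected plates; puromycin 10 μM positive, DMSO 0.5% negative; run in parallel with 48 h PbLuc assay at 37 °C, 5% CO2; viability by CellTiter-Glo luminescence, normalized to controls.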
For the compound `CCOn1c(SC(C)C)nc2ccccc2c1=O`, the cytotoxicity at 10 µM was -5.36%.

Regarding `Cc1ccc2c(c1)nc1n2[C@@H](CNC(=O)c2ccccn2)COC1`, the cytotoxicity at 10 µM came out at 7.82%.

In the case of `O=C(c1ccno1)N1C[C@@H](F)[C@@H](OCc2nc3ccccc3o2)C1`, the cytotoxicity at 10 µM turned out to be 7.61%.

For `Cc1c(OCC(=O)NCc2ccccc2)c(=O)ccn1C`, the cytotoxicity at 10 µM was -49.9%.

`O=C(CCc1nnc2ccccn2c1=O)NCc1ccc2c(c1)OCO2`: the cytotoxicity at 10 µM is -0.403%.

As to `O=C(c1cc2c(Cl)cccc2[nH]1)N1CCN(CCc2ccccn2)CC1`, the cytotoxicity at 10 µM came to 3.07%.

`O=C(NCCN1CCC(c2cccs2)CC1)c1ccc(F)cc1Cl`: the cytotoxicity at 10 µM is -2.83%.

Regarding `COCCNC(=O)NC1(c2nc(-c3ccncc3)no2)CCCCC1`, the cytotoxicity at 10 µM was -2.46%.

For `Cc1ccc(CN2CCC3(CCN(S(=O)(=O)c4ccccc4)C3)C2)o1` (stereo not given), the cytotoxicity at 10 µM was -0.00736%.

Turning to `c1cc(-c2ccc3c(c2)CCC32CCNCC2)ccn1`, the cytotoxicity at 10 µM was 8.86%.

As for `CN(C)C(=O)Cn1c2c(ccc1=O)CC(NCc1cccnc1)CC2` (stereo not given), the cytotoxicity at 10 µM was determined as 18%.

For `CCOC[C@@H]1CC[C@H]2[C@H](CCN2S(=O)(=O)Cc2ccccc2)O1`, the cytotoxicity at 10 µM is 2.84%.

Turning to `CN(C)S(=O)(=O)N1CC[C@]2(C[C@@H](OCC3CC3)CO2)C1`, the cytotoxicity at 10 µM stood at 8.88%.

Regarding `CCC(C)n1c(SCC(=O)N2CCOCC2)nc2cc(C)[nH]c2c1=O` (stereo not given), the cytotoxicity at 10 µM was 7.94%.

As to `O=C(O)c1ccc2c(CN3CCOCC3)c[nH]c2c1`, the cytotoxicity at 10 µM came out at 4.91%.

For `Cc1cc(C)n(CCCNc2ncnc3c2NC(=O)CN3)n1`, the cytotoxicity at 10 µM came out at 8.71%.

In the case of `Cc1csc2c(C3CCCN(C(=O)CCn4ccnc4)C3)nc(C)n12` (stereo not given), the cytotoxicity at 10 µM stood at 16.9%.

Turning to `Cn1cc(CN2CCCCC2c2ccc(-c3cccc(Cl)c3)nc2)cn1` (stereo not given), the cytotoxicity at 10 µM was -8.51%.

In the case of `CC1(C(=O)N2CCOCC2)CN(C2CCCCC2)CCO1` (stereo not given), the cytotoxicity at 10 µM was -22.3%.

Take `Cc1cnn(CC2CCN(CC(O)c3ccccc3Cl)CC2)c1` (stereo not given): the cytotoxicity at 10 µM stood at 4.51%.

For the compound `CCN(CC)c1ncc(Cl)c(C(=O)NC2CC2)n1`, the cytotoxicity at 10 µM was -33.5%.

As for `COc1ccc2nc(C3CC3)cc(C(=O)NCc3noc(C)n3)c2c1`, the cytotoxicity at 10 µM was 11.8%.

Regarding `Cn1ccc(NC(=O)Cc2ccccc2F)n1`, the cytotoxicity at 10 µM was found to be 19.1%.

For `Cc1cc(C(=O)CN2C(=O)c3ccccc3CS2(=O)=O)c(C)[nH]1`, the cytotoxicity at 10 µM was 13.5%.

`CC(=O)c1cccc(OCCCC(=O)N(C)CCC(F)(F)F)c1`: the cytotoxicity at 10 µM is 4.33%.

For `OC(CN(Cc1ccccc1)Cc1cccnc1)c1cccs1` (stereo not given), the cytotoxicity at 10 µM is 4.01%.

For the compound `Cc1nc(C)n(CC2CCCN(CC(=O)Nc3cccnc3)C2)n1` (stereo not given), the cytotoxicity at 10 µM was -4.84%.

`Cc1cc(C)cc(C(=O)NCc2ncnn2C)c1`: the cytotoxicity at 10 µM turned out to be 4.64%.

For `Cc1cc(=O)n(C)cc1NC(=O)Cc1cc(F)ccc1F`, the cytotoxicity at 10 µM is -11.4%.

Turning to `CCN(Cc1ccccc1)C1CCN(c2cc(C)nn2C)C1=O` (stereo not given), the cytotoxicity at 10 µM is -3.03%.

With `Cc1c(I)cccc1C(=O)NCc1ncc[nH]1`, the cytotoxicity at 10 µM worked out at 17.3%.

Turning to `CCc1nc(Cn2c(=O)n(CC)c3ccccc32)no1`, the cytotoxicity at 10 µM is -43.9%.

Turning to `CN(CC(=O)NCC1CCCO1)Cc1nc2c(s1)CCCC2` (stereo not given), the cytotoxicity at 10 µM was determined as 21.6%.

Regarding `OC(COCc1cccs1)CSc1nnc2ccccn12` (stereo not given), the cytotoxicity at 10 µM is 1.66%.

With `Cc1nnc(N2CCN(C(=O)NC3CC3)CC2)c(C(N)=O)c1C`, the cytotoxicity at 10 µM was 4.34%.

Regarding `CCCN1CCCN(S(=O)(=O)c2cnc3onc(C)c3c2)CC1`, the cytotoxicity at 10 µM came to 1.71%.

On to `Cc1noc(CN2CCC(Cc3ccc(F)cc3)CC2)n1`, for which the cytotoxicity at 10 µM was 11.3%.

For the compound `Cc1ccc(C(CNC(=O)Cc2nc3ncccn3n2)N(C)C)cc1` (stereo not given), the cytotoxicity at 10 µM was -1.64%.

With `CNc1nc(CNC(=O)Nc2ccc(OC(C)C)cc2C)cs1`, the cytotoxicity at 10 µM was 26.4%.

Take `COc1cccc(-c2ccc3nc(C4CCN(C(C)=O)CC4)nn3c2)c1`: the cytotoxicity at 10 µM came out at 9.84%.

`Cc1nc(CN2CCC3(C2)CN(Cc2ccco2)C3)cs1`: the cytotoxicity at 10 µM was -106%.

In the case of `Cc1occc1C(=O)N1CCCC2(CCN(c3ccsc3)C2=O)C1` (stereo not given), the cytotoxicity at 10 µM is -70.7%.

As to `CCOCC1CN(C(=O)c2cscn2)Cc2cnn(CC3CC3)c21` (stereo not given), the cytotoxicity at 10 µM is -69.4%.

For `Cc1cnc(C(=O)N2CCC3(CC2)CN(c2ccccn2)CCO3)cn1`, the cytotoxicity at 10 µM was -80.2%.

Take `CC(C)N1CCCn2nc(C(=O)NCCc3ccccn3)cc2C1`: the cytotoxicity at 10 µM was -1.95%.

With `CC(C)=CCN1CCC2(CC1)c1ccccc1[C@@H](N1CCSCC1)[C@@H]2O`, the cytotoxicity at 10 µM was found to be 7.25%.

With `Cc1ccc(N2C[C@@H]3CN(C(=O)NC4CCCC4)C[C@]3(C(=O)O)C2)nn1`, the cytotoxicity at 10 µM was found to be 19.5%.

Consider `CC1(C)CCN(Cc2ccccc2-c2nc(C(C)(C)C)cc(=O)[nH]2)C1`, for which the cytotoxicity at 10 µM was -39.9%.

Turning to `CCc1cnc(C)nc1N1CCS(=O)(=O)CC1`, the cytotoxicity at 10 µM was -43.3%.

Take `Cc1ccc(-c2cc(C(=O)NCCCc3csc(N)n3)[nH]n2)s1`: the cytotoxicity at 10 µM was 81.7%.

Consider `COc1ccccc1OC1(C(=O)O)CCN(c2nc(C)cnc2C)CC1`, for which the cytotoxicity at 10 µM was -13.6%.

`Cc1ccnc(NCCNC(=O)CCNC(=O)c2ccccc2F)c1`: the cytotoxicity at 10 µM came out at 1.5%.

With `Cc1ccc(C#N)c(N2CCCC(c3nccn3Cc3cscn3)C2)n1` (stereo not given), the cytotoxicity at 10 µM was -1.9%.

For `c1ccc(-c2nc3c(c(NCCCn4cncn4)n2)CCNCC3)nc1`, the cytotoxicity at 10 µM is -45.6%.

On to `O=C(c1ccnc(-n2cnnc2)c1)N1CCCC2(CCNC2)C1` (stereo not given), for which the cytotoxicity at 10 µM is -19.1%.

Take `CC(=O)NCC1CCC2(CCN(c3ncc(C(C)=O)c(C)n3)CC2)O1` (stereo not given): the cytotoxicity at 10 µM was -0.611%.

For `CCOc1ccc(C(=O)NC2CC2)cc1C`, the cytotoxicity at 10 µM was 8%.

As to `CC1Oc2ccc(S(=O)(=O)NCCCn3ccnc3)cc2NC1=O` (stereo not given), the cytotoxicity at 10 µM was found to be 7.88%.

For `Cc1nc(CCCNC(=O)C2CC(=O)N(C3CC3)C2)sc1C` (stereo not given), the cytotoxicity at 10 µM is -12.9%.

As to `CCOCCCNc1nc(O)cc(C2CC(=O)N(C)C2)n1` (stereo not given), the cytotoxicity at 10 µM came to 0.873%.

As to `CC(C)Cc1cc(NC(=O)c2n[nH]c3ccccc23)n(C)n1`, the cytotoxicity at 10 µM was -15.9%.

With `Cc1cnn(C2CN(CC(=O)NCCCc3ccccc3)C2)c1`, the cytotoxicity at 10 µM was found to be 0.555%.

In the case of `Cc1nc(CN2CCCN(CCOc3ccc(C#N)cc3)CC2)no1`, the cytotoxicity at 10 µM was -5.93%.

For `CC(NC(=O)NCCN1CCCC1)c1nncn1C` (stereo not given), the cytotoxicity at 10 µM was -5.68%.

In the case of `CC(=O)N(Cc1noc(C2CC2)n1)C1CCN(CC2CCOCC2)C1` (stereo not given), the cytotoxicity at 10 µM is 1.29%.

With `COCCS(=O)(=O)Nc1ccc(-n2cncn2)c(F)c1`, the cytotoxicity at 10 µM was -12.2%.

Take `NC(=O)C1CCN(C(=O)NCc2cccnc2OCC(F)(F)F)C1` (stereo not given): the cytotoxicity at 10 µM was -11.2%.

Turning to `CN(C)c1cc2c(nn1)CCN(C(=O)C1Cc3ccccc3O1)C2` (stereo not given), the cytotoxicity at 10 µM was -18.5%.

On to `Cc1cc(C)n(CC2CCCCN2C(=O)c2ccc3c(c2)COC3)n1` (stereo not given), for which the cytotoxicity at 10 µM is -24.4%.

For `CCn1ncc2c1CCCC2NCc1ccccc1N1CCOCC1` (stereo not given), the cytotoxicity at 10 µM was -7.66%.

Turning to `Cc1cnn(C2CCCN(C(=O)c3cccc4c3OCO4)C2)c1` (stereo not given), the cytotoxicity at 10 µM is -2.23%.

Take `CCc1nc(CN2CCOC(CN(CC)c3cccnn3)C2)cs1` (stereo not given): the cytotoxicity at 10 µM amounted to 3.09%.

`COCCN1CCC(NCc2ccc(C#N)cc2)C1` (stereo not given): the cytotoxicity at 10 µM is -9.34%.

For `O=C(c1ccsc1)N1CCCC(c2cc(C(F)(F)F)[nH]n2)C1` (stereo not given), the cytotoxicity at 10 µM was -4.22%.

As for `Cn1cc(CN2CCCN(C(=O)c3cn4ccccc4n3)CC2)cn1`, the cytotoxicity at 10 µM is -5.97%.

Take `CCN1CCN(c2ccc(CNC(=O)c3ccc(Cl)o3)cn2)CC1`: the cytotoxicity at 10 µM was -0.433%.

`CN(C)C(=O)COC[C@]12COC[C@H]1CN(C1CCCC1)C2`: the cytotoxicity at 10 µM is -108%.

In the case of `COCCN1CCC2(CC1)CC(NC(=O)CC1CC1)c1ccccc1O2` (stereo not given), the cytotoxicity at 10 µM is -1.83%.

In the case of `N#Cc1ccc(N2CCCC3(CCC(=O)N3CC3CC3)CC2)nc1` (stereo not given), the cytotoxicity at 10 µM was -125%.

Take `CN1CC[C@]2(CN(CC3CCOC3)C[C@H]2c2ccccc2)C1=O` (stereo not given in full): the cytotoxicity at 10 µM was 0.619%.

`Cc1ccc(CN2CCO[C@H]3[C@H](OCc4cccnc4)CC[C@@H]32)o1`: the cytotoxicity at 10 µM was 6.22%.

In the case of `CS(=O)(=O)N[C@@H]1CN(C(=O)c2cccnc2)[C@@H]2CCCO[C@@H]21`, the cytotoxicity at 10 µM was -81.8%.

Consider `CS(=O)(=O)N1CCOCC12CCN(Cc1ccc(F)cc1)CC2`, for which the cytotoxicity at 10 µM came to 3.39%.

For `Fc1cnc(N2CCN3C[C@H](Oc4cncnc4)C[C@H]3C2)nc1`, the cytotoxicity at 10 µM is -5.38%.

For the compound `CN(Cc1cn2c(n1)CN(C1CCOCC1)CC2)Cc1ccco1`, the cytotoxicity at 10 µM is -64.3%.

For the compound `Cn1ccc(CN2CCCC23CCN(Cc2cccc(F)c2)CC3)n1`, the cytotoxicity at 10 µM was -103%.

Take `COCCN1C[C@@H]2CN(c3cc(OC)ncn3)CCC[C@]2(C(=O)O)C1`: the cytotoxicity at 10 µM worked out at 4.26%.

For the compound `O=C1[C@H]2CN(Cc3ccccn3)C[C@H]2CN1c1ccsc1`, the cytotoxicity at 10 µM was -73.2%.

Turning to `CN(C)CCN1CCC2(CCN(C(=O)c3ccc(F)cc3)CC2)C1=O`, the cytotoxicity at 10 µM is -0.00146%.

With `N#Cc1cccc(CN2CC[C@@H]3CN(c4ncccn4)CCO[C@@H]3C2)c1`, the cytotoxicity at 10 µM is -6.51%.

As for `Fc1ccc(CN2CCC3(CC2)CCN(c2ncccn2)CC3)cc1`, the cytotoxicity at 10 µM was -73.7%.

Regarding `CN(C)S(=O)(=O)N1CC[C@]2(C[C@H](OCc3ccncc3)CO2)C1`, the cytotoxicity at 10 µM was 1.23%.

On to `O=C(C1CCC2(CCN(c3nncs3)CC2)CO1)N1CCCC1` (stereo not given), for which the cytotoxicity at 10 µM worked out at 9.46%.

Consider `O=C(c1ccco1)N1CCCC2(CCN(c3nncs3)C2)C1` (stereo not given), for which the cytotoxicity at 10 µM was -97.4%.

Take `CCc1cc(CN2C[C@@H]3CC[C@H]2CN(C2Cc4ccccc4C2)C3)on1`: the cytotoxicity at 10 µM was 0.998%.
